The values below come from paper PMC9298258 (Clinical Pharmacology and Therapeutics, 2021).

The subject of one data set is patients with RA. As to conditions: cited from earlier work.
Data set [1] is described as follows: Plasma PK of tirabrutinib in two phase I studies. The format is in vivo. The following applies: human, oral.
The next data set can be described thus: Population PK model. In kind it is in vivo, human. An outline of the steps:
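Plasma drug was measured by validated LC-MS/MS with an isotopically labeled internal standard (LLOQ 1.0 ng/mL). Pooled data came from healthy and RA subjects in two phase I studies. The model was two-compartment with first-order absorption, lag time and relative bioavailability, with IIV on CL/F, Vc/F and ka. Fitting used NONMEM FOCE-I. Covariates were screened on CL/F, Vc/F and ka, and bootstrap gave CIs.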

The next data set deals with BTK (Homo sapiens, UniProt Q06187). The experiment in a line: BTK occupancy test in peripheral blood mononuclear cells. The format is in vivo. In short, it runs like this: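 PBMC BTK occupancy measured by duplexed homogeneous TR-FRET, reading free and total BTK in the same well. LLOQ was 12 ng/mL; baselines below it were excluded. Study #1 used days 8 and 17, with day-8 predose as baseline. Study #2 sampled at baseline, days 1–7 and up to 120 h post-last-dose, or at PK timepoints. Covalent binding model with BTK-synthesis feedback (ksyn); NONMEM FOCE-I; bootstrap.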

The next data set deals with subjects with RA. The data set is described as follows: Exploratory efficacy in study #2, part B. The format is in vivo, human. The following applies: 20 mg q.d. In short, it runs like this:
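RA subjects in phase I part B were assessed at day 1 predose, week 2 and week 4. End points were plasma hsCRP and tender joint count 68 within the ACR core set. Each end point was regressed linearly against model-predicted time above 90% BTK occupancy over a 24-hour dosing interval.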

The conditions of data set [2]: cited from earlier work.
Data set [3] deals with murine collagen–induced arthritis model. The following applies: cited from earlier work.
Setting [4] is: bootstrap (N = 1000) final model median estimate.
[5] abbreviates: final PopPK model estimate (RSE%).

The structures appear in SMILES notation.

Chain of BTK (Q06187 whole entry): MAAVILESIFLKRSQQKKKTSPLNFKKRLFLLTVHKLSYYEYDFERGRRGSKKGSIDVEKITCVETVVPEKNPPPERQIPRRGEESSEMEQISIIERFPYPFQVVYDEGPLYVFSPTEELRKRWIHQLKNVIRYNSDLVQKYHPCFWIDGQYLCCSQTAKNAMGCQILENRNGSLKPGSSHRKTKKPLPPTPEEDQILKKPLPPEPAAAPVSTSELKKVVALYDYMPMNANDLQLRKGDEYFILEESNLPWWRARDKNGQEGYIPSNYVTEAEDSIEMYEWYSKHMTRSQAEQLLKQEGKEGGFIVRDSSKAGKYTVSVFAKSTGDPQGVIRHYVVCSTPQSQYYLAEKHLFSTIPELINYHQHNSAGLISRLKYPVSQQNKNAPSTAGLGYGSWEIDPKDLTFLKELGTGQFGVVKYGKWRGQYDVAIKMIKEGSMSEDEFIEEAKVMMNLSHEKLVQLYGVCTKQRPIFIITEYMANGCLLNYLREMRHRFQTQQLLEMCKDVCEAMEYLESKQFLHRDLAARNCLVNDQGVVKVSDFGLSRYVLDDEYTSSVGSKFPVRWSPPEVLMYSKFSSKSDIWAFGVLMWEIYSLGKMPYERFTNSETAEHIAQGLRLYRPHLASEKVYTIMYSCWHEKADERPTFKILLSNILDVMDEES

As for `C=CC(=O)Nc1cccc(Nc2nc(Nc3ccc(OCCOC)cc3)ncc2F)c1` [spebrutinib], the “disease markers in patients with active RA” value in the data set with patients with RA is listed as “reduce disease markers”.

In data set [1], `CC#CC(=O)N1CC[C@@H](n2c(=O)n(-c3ccc(Oc4ccccc4)cc3)c3c(N)ncnc32)C1` [tirabrutinib, Tirabrutinib] yielded a half-life of 6.2 to 7.3 h. Further, in the data set “Population PK model” (setting [4]), the Absorption lag time is 0.465 h; the “Absorption rate constant, ka” value is 0.811 h⁻¹; the “Apparent oral clearance, CL/F” value is 62.5 L/h; the “Apparent oral volume, Vc/F” value is given as 357 L. Besides, in the data set “Population PK model” (setting [4]), the “IIV of CL/F” value is on record as 27.1%, the “IIV of Vc/F” value is recorded as 53.7%, the IIV of ka is on record as 89.6% and the “Influence of age on ka” value is “–1.74”. In the data set “Population PK model” (setting [5]), the Absorption lag time is recorded as 0.465 (1) h; the “Absorption rate constant, ka” value is given as 0.800 (14) h^−1; the “Apparent oral clearance, CL/F” value is recorded as 62.6 (4) L/h; the “Apparent oral volume, Vc/F” value is recorded as 357 (7) L. In the data set “Population PK model” (setting [5]), the IIV of ka is recorded as 93.4 (13) %. Besides, the “Influence of age on ka” value in the data set “Population PK model” (final PopPK model estimate (RSE%), covariate exponent) is on record as “–1.74 (26)”. Also, at BTK (setting [4]), the “Feedback rate constant on protein synthesis from BTK inhibition, ksyn” value is -0.0290 h⁻¹. Also, the “Feedback rate constant on protein synthesis from BTK inhibition, ksyn” value at BTK (final PK/PD model estimate (RSE%)) is listed as −0.0301 (59) h^−1. The “BTK suppression after multiple dosing” value at BTK (model and observed fBTK) is recorded as “maintained through a 24‐hour dosing interval”. Moreover, in the data set on subjects with RA (week 4 visit), the “change in TJC68” value is “small numerical decrease” and the “change in hsCRP levels” value is recorded as “small numerical decrease”. Also, in the data set with subjects with RA (exploratory efficacy analysis), the “effects on disease-related outcomes” value is on record as “modest effects”. For the same molecule, the “dose proportionality of pharmacokinetics” value in data set [2] (20-to-320 mg dose range) is “dose‐proportional”. Further, the tolerability entry in data set [2] (patients with B-cell malignancies, 20 to 480 mg q.d.) is reported as “generally well‐tolerated”. Moreover, in data set [2] (phase I dose escalation study), the “absorption following oral administration” value was “rapidly absorbed”. The “arthritis severity and bone damage” value in data set [3] was “dose‐dependent inhibition”.

As for `C[C@H]1CN(C2COC2)CCN1c1ccc(Nc2cc(-c3ccnc(N4CCn5c(cc6c5CC(C)(C)C6)C4=O)c3CO)cn(C)c2=O)nc1` [fenebrutinib], the “efficacy in moderate-to-severe RA” value with patients with RA is listed as “comparable with adalimumab”. Besides, the “BTK inhibition achieved by the efficacious doses” value in the data set on patients with RA (subjects with RA) is 90%.

A word on the half-life: it is the time needed for the level to fall by half in the phase considered. Lower therefore signals fast loss.
